This is an account of results in ChEMBL document CHEMBL5143748, “Quinolines and Oxazino-quinoline Derivatives as Small Molecule GLI1 Inhibitors Identified by Virtual Screening” (ACS Med Chem Lett, 2022).

The subject of one assay is NIH3T3. Description: Inhibition of hedgehog signalling in SAG-induced mouse NIH3T3 cells assessed as decrease in GLI1 protein expression level at 1 uM for 48 hrs by Western blot analysis. It is filed as cell-based. The procedure, abridged: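 Murine NIH3T3 cells, endogenous Hh pathway activated with the SMO agonist SAG (100 nM), co-treated with compound (1 μM), DMSO vehicle or GANT61 (5 μM) for 48 h. Endogenous GLI1 detected by Western blot with HSP90 as loading control. Reduction graded qualitatively, e.g. "+" weak, "NA" not affected.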

Another assay concerns Daoy. Description: Antiproliferative activity against human DaOY cells assessed as reduction in cell viability incubated for 72 hrs by trypan blue or crystal violet staining based assay. It is filed as functional. The procedure, abridged: (§1)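 IC50 in micromolar, fitted from triplicate experiments in human melanoma A375 and medulloblastoma DAOY cells.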
Another assay deals with A-375. The assay can be described thus: Antiproliferative activity against human A375 cells assessed as reduction in cell viability incubated for 72 hrs by trypan blue or crystal violet staining based assay. The class given is functional. The following applies: A-375, 72 h. The procedure, abridged: as §1

Molecules are shown by their SMILES. Active and inactive are the calls of the source. No cut-off for these calls is given here.

As for `CCCC(=O)NC(c1ccccc1Cl)c1cc(Cl)c2cccnc2c1O` (stereo not given), in the assay with NIH3T3, the inhibition entry is “Active”. Moreover, the IC50 in the assay on Daoy and in the assay on A-375 was 100 nM throughout.

For the compound `c1cnc2c3c(ccc2c1)CN(C1CCCCCCC1)CO3`, the inhibition entry in the assay on NIH3T3 is “Active”. Besides, the IC50 – broadly, the concentration that gives 50% inhibition – in the assay with Daoy was determined as 290 nM; in the assay with A-375, 280 nM.

`CCCC(=O)NC(c1ccc(C(C)C)cc1)c1cc(Cl)c2cccnc2c1O` (stereo not given): the inhibition entry in the assay on NIH3T3 was “Active”. Moreover, the IC50 with Daoy is 90 nM; with A-375 it was 120 nM.

As for `CCCC(=O)NC(c1ccccc1)c1cc(Cl)c2cccnc2c1O` (stereo not given), the IC50 in the assay with Daoy is 110 nM; in the assay with A-375, 130 nM.

For the compound `CCCCC(=O)NC(c1ccc(Cl)c(Cl)c1)c1ccc2cccnc2c1O` (stereo not given), the inhibition entry in the assay on NIH3T3 was “Active”. Besides, the IC50 was found to be 100 nM with Daoy and 320 nM in the assay on A-375.

As for `Fc1cnc2c3c(ccc2c1)CN(CCc1ccccc1)CO3`, the inhibition result with NIH3T3 is “Active”. Also, the IC50 with Daoy is 1400 nM; in the assay with A-375 it was 1100 nM.

On to `CCCC(=O)NC(c1ccc(Cl)cc1Cl)c1ccc2cccnc2c1O` (stereo not given), for which the inhibition entry in the assay with NIH3T3 is “Active”. The IC50 is 190 nM in the assay on Daoy and 110 nM with A-375.

As to `Fc1cnc2c3c(ccc2c1)CN(C1CCCCC1)CO3`, the inhibition result in the assay with NIH3T3 was “Active”. In addition, the IC50 was 300 nM in the assay on Daoy and 500 nM in the assay with A-375.

As to `CCCCC(=O)NC(c1ccc(Cl)cc1Cl)c1ccc2cccnc2c1O` (stereo not given), the inhibition result with NIH3T3 is “Active”. Besides, the IC50 in the assay with Daoy was 150 nM; in the assay on A-375, 1120 nM.

Consider `CCCC(=O)NC(c1ccc(N(CC)CC)cc1)c1cc(Cl)c2cccnc2c1O` (stereo not given), for which the inhibition entry with NIH3T3 was “Active”. For the same compound, the half-inhibitory concentration (IC50) in the assay with Daoy was found to be 100 nM; in the assay with A-375, 130 nM.

For `CCCCOc1ccnc2c(O)c(CNC(=O)C3CCCCC3)ccc12`, the inhibition result in the assay with NIH3T3 was “Active”. Moreover, the IC50 in the assay with Daoy worked out at 510 nM; in the assay on A-375, 540 nM.

In the case of `COc1ccc(CN2COc3c(ccc4cccnc34)C2)cc1`, the inhibition entry in the assay with NIH3T3 is “Active”. In addition, the 50% inhibitory concentration (IC50) in the assay with Daoy stood at 870 nM; in the assay on A-375, 580 nM.

On to `CCCCC(=O)NC(c1ccc(Cl)cc1)c1ccc2cccnc2c1O` (stereo not given), for which the inhibition entry in the assay with NIH3T3 was “Active”. Besides, the IC50 turned out to be 330 nM in the assay on Daoy and 710 nM with A-375.

Consider `c1ccc(CCN2COc3c(ccc4cccnc34)C2)cc1`, for which the inhibition entry in the assay with NIH3T3 is “Active”. Moreover, the IC50 in the assay on Daoy was 190 nM; in the assay on A-375, 130 nM.

In the case of `CCCCN1COc2c(ccc3cc(Cl)cnc23)C1`, the inhibition entry in the assay on NIH3T3 is “Active”. Further, the IC50 in the assay with Daoy came to 380 nM; in the assay on A-375, 490 nM.

For the compound `O=C(NC(c1ccc(Cl)cc1Cl)c1ccc2cccnc2c1O)C1CCCCC1` (stereo not given), the inhibition entry in the assay with NIH3T3 was “Active”. Also, the IC50 with Daoy worked out at 240 nM; in the assay with A-375, 1010 nM.

As to `c1ccc2c(c1)CCCC2N1COc2c(ccc3cccnc23)C1` (stereo not given), the inhibition result in the assay with NIH3T3 was “Active”. Moreover, the IC50 in the assay with Daoy stood at 600 nM; in the assay with A-375 it was 300 nM.

Consider `Oc1c(CNCCc2ccccc2)ccc2cccnc12`, for which, in the assay with NIH3T3, the inhibition entry is “Active”. Further, the IC50 was 330 nM in the assay with Daoy and 390 nM with A-375.

For `CCCC(=O)NC(c1ccc(Cl)cc1)c1cc(Cl)c2cccnc2c1O` (stereo not given), the results for the IC50 in the assay on Daoy and with A-375 were 100 nM and 120 nM, respectively.

As to `O=C(NCc1ccc2c(OCc3ccccc3)ccnc2c1O)C1CCCCC1`, in the assay on NIH3T3, the inhibition entry was “Active”. For the same compound, the results for the IC50 in the assay on Daoy and with A-375 were 260 nM and 550 nM, respectively.

Take `C1=C(CCN2COc3c(ccc4cccnc34)C2)CCCC1`: the inhibition result with NIH3T3 is “Active”. Also, the IC50 turned out to be 230 nM in the assay with Daoy and 120 nM with A-375.

On to `Clc1cnc2c3c(ccc2c1)CN(CCCN1CCOCC1)CO3`, for which the inhibition entry in the assay on NIH3T3 was “Active”. Moreover, the IC50 stood at 1200 nM in the assay on Daoy and 150 nM with A-375.

On to `c1cnc2c3c(ccc2c1)CN(CC1CCCCC1)CO3`, for which the inhibition entry in the assay with NIH3T3 is “Active”. The IC50 with Daoy came out at 1000 nM; with A-375, 380 nM.

Regarding `COc1ccc(C(NC(=O)C(C)C)c2cc(Cl)c3cccnc3c2O)cc1OC` (stereo not given), the inhibition result with NIH3T3 was “Active”. Further, the values for the IC50 in the assay on Daoy and in the assay with A-375 were 100 nM and 130 nM, respectively.

On to `c1cnc2c3c(ccc2c1)CN(C1CCCCCC1)CO3`, for which the inhibition entry in the assay with NIH3T3 is “Active”. The IC50 in the assay with Daoy turned out to be 1200 nM; in the assay with A-375, 880 nM.

`Oc1c(C(NCCc2ccccc2)c2ccc(Cl)cc2Cl)ccc2cccnc12` (stereo not given): in the assay on NIH3T3, the inhibition entry was “Active”. The IC50 in the assay with Daoy was 150 nM; in the assay with A-375, 190 nM.

With `COc1ccc(C(NC(C)=O)c2cc(Cl)c3cccnc3c2O)cc1OC` (stereo not given), the inhibition result in the assay on NIH3T3 was “Active”. Moreover, the IC50 with Daoy came out at 210 nM; with A-375, 110 nM.

On to `O=C(NCc1ccc2cccnc2c1O)C1CCCCC1`, for which, in the assay with NIH3T3, the inhibition result is “Active”. Further, the IC50 in the assay on Daoy worked out at 720 nM; in the assay on A-375, 910 nM.

As for `CCCC(=O)NC(c1ccc(OC)c(OC)c1)c1ccc2cccnc2c1O` (stereo not given), the inhibition entry in the assay on NIH3T3 is “Active”. The values for the IC50 in the assay with Daoy and in the assay with A-375 were 110 nM and 130 nM, respectively.

In the case of `O=C(NC(c1ccc(Cl)cc1Cl)c1ccc2cccnc2c1O)C1CCCC1` (stereo not given), the inhibition entry in the assay with NIH3T3 is “Active”. The 50% inhibitory concentration (IC50) in the assay with Daoy stood at 150 nM; in the assay on A-375, 320 nM.

Take `CCCC(=O)NC(c1ccc(C)cc1)c1cc(Cl)c2cccnc2c1O` (stereo not given): the inhibition result with NIH3T3 is “Active”. Also, the IC50 was determined as 100 nM in the assay on Daoy and 120 nM in the assay with A-375.

On to `CC1CCC(N2COc3c(ccc4cccnc34)C2)CC1` (stereo not given), for which the inhibition result with NIH3T3 is “Active”. The IC50 with Daoy turned out to be 550 nM; with A-375 it was 420 nM.

With `c1cnc2c3c(ccc2c1)CN(C1CCCCC1)CO3`, the inhibition entry in the assay on NIH3T3 is “Active”. Also, the IC50 in the assay on Daoy stood at 500 nM; in the assay on A-375, 300 nM.

Take `CCCCC(=O)NC(c1cc(Cl)cc(Cl)c1)c1ccc2cccnc2c1O` (stereo not given): the inhibition result in the assay on NIH3T3 was “Active”. The results for the IC50 in the assay with Daoy and with A-375 were 140 nM and 90 nM, respectively.
